Measurements from ChEMBL document CHEMBL1144008, “Synthesis, nitric oxide release, and anti-leukemic activity of glutathione-activated nitric oxide prodrugs: Structural analogues of PABA/NO, an anti-cancer lead compound” (Bioorg Med Chem, 2008).

Key:
[1] = Nitric oxide release at 100 to 150 nM in pH7.4 in presence of GSH; format: functional
How it was run: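 Performed in 0.1 M pH 7.4 phosphate buffer with 1 mM GSH, sparged with inert gas until detector baseline was steady. Prodrug stock injected to final 100–150 nM. NO release followed at 37 °C. Area under the release curve integrated to give mol NO released per mol compound.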

HL-60 = test: Antiproliferative activity against human HL60 cells by MTS assay; format: functional, cell-based
How it was run: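 HL-60 human myeloid leukemia cells grown in RPMI 1640 with 10% FBS, 37 °C, 5% CO2. Seeded 10,000 cells/100 µL; compounds (DMSO stocks serially diluted in PBS, final DMSO 0.5%) added 24 h after plating. Viable cells read by MTS after 3 days. IC50 from nonlinear fit of absorbance vs concentration to a Hill-slope equation.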

SMILES | Activity [1] | IC50 (HL-60)
CN(C)c1ccc(C(=O)Oc2cc(O/N=[N+](\[O-])N(C)C)c([N+](=O)[O-])cc2[N+](=O)[O-])cc1 | 30% | > 25 µM
CC(=O)Nc1ccc(Oc2cc(O/N=[N+](\[O-])N(C)C)c([N+](=O)[O-])cc2[N+](=O)[O-])cc1 | 93% | 2.3 µM
CCN(C(=O)c1ccccc1)c1cc(O/N=[N+](\[O-])N(C)C)c([N+](=O)[O-])cc1[N+](=O)[O-] | 100% | 1.4 µM
CN(C)/[N+]([O-])=N/Oc1cc(OC(=O)c2ccccc2)c([N+](=O)[O-])cc1[N+](=O)[O-] | 15% | > 25 µM
CN(C)/[N+]([O-])=N/Oc1cc(OC(=O)c2cccnc2)c([N+](=O)[O-])cc1[N+](=O)[O-] | 4% | > 25 µM
CN(C)/[N+]([O-])=N/Oc1cc(OC(=O)c2ccc(N)cc2)c([N+](=O)[O-])cc1[N+](=O)[O-] | 63% | 13 µM
CN(C)/[N+]([O-])=N\Oc1cc(O)c([N+](=O)[O-])cc1[N+](=O)[O-] | 0% | > 25 µM
CN(C)/[N+]([O-])=N/Oc1cc(Nc2ccc(CO)cc2)c([N+](=O)[O-])cc1[N+](=O)[O-] | 100% | 6.8 µM
CNc1ccc(C(=O)Oc2cc(O/N=[N+](\[O-])N(C)C)c([N+](=O)[O-])cc2[N+](=O)[O-])cc1 | 73% | 3.9 µM
CC(=O)Nc1ccc(C(=O)Oc2cc(O/N=[N+](\[O-])N(C)C)c([N+](=O)[O-])cc2[N+](=O)[O-])cc1 | 20% | 22 µM
CC(C)Cc1ccc(C(C)C(=O)Oc2cc(O/N=[N+](\[O-])N(C)C)c([N+](=O)[O-])cc2[N+](=O)[O-])cc1 (stereo not given) | 0% | > 25 µM
CC(=O)Nc1ccc(S(=O)(=O)Oc2cc(O/N=[N+](\[O-])N(C)C)c([N+](=O)[O-])cc2[N+](=O)[O-])cc1 | 96% | 3.9 µM
CN(C(=O)c1ccccc1)c1cc(O/N=[N+](\[O-])N(C)C)c([N+](=O)[O-])cc1[N+](=O)[O-] | 99% | 1.6 µM
CC(=O)Oc1ccccc1C(=O)Oc1cc(O/N=[N+](\[O-])N(C)C)c([N+](=O)[O-])cc1[N+](=O)[O-] | 7% | > 25 µM
COc1ccc2cc(C(C)C(=O)Oc3cc(O/N=[N+](\[O-])N(C)C)c([N+](=O)[O-])cc3[N+](=O)[O-])ccc2c1 (stereo not given) | 5% | > 25 µM
